Results on 11 compounds are retold here after ChEMBL document CHEMBL1140866, “New pyrazoline bearing 4(3H)-quinazolinone inhibitors of monoamine oxidase: synthesis, biological evaluation, and structural determinants of MAO-A and MAO-B selectivity” (Bioorg Med Chem, 2009).

For data set [1], the system named is Mus musculus. The data set can be described thus: Anxiolytic activity in albino mouse assessed as total number of entries into arms at 100 mg/kg, ip by plus-maze test. It is filed as functional. To be noted: route intraperitoneal. The method, boiled down: (§1)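 Mice given compounds i.p. at 100 mg/kg in DMSO/water (1:4), about 0.1 mL, 1 h before testing; controls got 0.1 mL vehicle; n = 7–8. Housed eight per cage, 20 ± 2 °C, 12 h light/dark. Each animal did the plus-maze first, then forced swim.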

Data set [2] concerns the target T1, Amine oxidase [flavin-containing] B (Rattus norvegicus, UniProt P19643).
T1 sequence (P19643 whole entry): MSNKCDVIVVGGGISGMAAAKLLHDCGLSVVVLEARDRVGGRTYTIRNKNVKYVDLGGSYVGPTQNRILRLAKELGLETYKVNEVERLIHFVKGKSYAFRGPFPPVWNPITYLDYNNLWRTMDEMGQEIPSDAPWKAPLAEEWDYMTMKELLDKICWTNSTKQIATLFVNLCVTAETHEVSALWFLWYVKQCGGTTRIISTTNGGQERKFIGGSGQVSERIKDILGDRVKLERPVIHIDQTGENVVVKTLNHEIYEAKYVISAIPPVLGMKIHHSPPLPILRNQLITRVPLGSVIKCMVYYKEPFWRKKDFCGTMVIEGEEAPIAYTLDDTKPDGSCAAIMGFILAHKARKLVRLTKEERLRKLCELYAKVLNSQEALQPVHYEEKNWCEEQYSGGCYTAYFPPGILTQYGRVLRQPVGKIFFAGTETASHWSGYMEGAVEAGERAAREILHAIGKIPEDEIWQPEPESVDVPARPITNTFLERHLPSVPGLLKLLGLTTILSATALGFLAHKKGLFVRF
The data set can be described thus: Inhibition of MAO-B in rat liver homogenate after 60 mins by Lineweaver-Burke plot. It is filed as tissue-based. The note with it: for Activity: rat, 1 h, TDE = time-dependent effect.

For data set [3], the system named is Mus musculus. The data set can be described thus: Anxiolytic activity in albino mouse assessed as time spent on closed arm at 100 mg/kg, ip by plus-maze test. On the set-up: unit not given here. It is filed as functional. To be noted: route intraperitoneal. A digest of the protocol:
as §1

Data set [4] relates to Mus musculus. Kind of data set: Antidepressant activity in albino mouse assessed as immobility time at 100 mg/kg, ip by forced swim test. It is filed as functional. The note with it: route intraperitoneal. A digest of the protocol:
as §1

Data set [5] deals with T2, Amine oxidase [flavin-containing] A (Rattus norvegicus, UniProt P21396).
T2 sequence (P21396 whole entry): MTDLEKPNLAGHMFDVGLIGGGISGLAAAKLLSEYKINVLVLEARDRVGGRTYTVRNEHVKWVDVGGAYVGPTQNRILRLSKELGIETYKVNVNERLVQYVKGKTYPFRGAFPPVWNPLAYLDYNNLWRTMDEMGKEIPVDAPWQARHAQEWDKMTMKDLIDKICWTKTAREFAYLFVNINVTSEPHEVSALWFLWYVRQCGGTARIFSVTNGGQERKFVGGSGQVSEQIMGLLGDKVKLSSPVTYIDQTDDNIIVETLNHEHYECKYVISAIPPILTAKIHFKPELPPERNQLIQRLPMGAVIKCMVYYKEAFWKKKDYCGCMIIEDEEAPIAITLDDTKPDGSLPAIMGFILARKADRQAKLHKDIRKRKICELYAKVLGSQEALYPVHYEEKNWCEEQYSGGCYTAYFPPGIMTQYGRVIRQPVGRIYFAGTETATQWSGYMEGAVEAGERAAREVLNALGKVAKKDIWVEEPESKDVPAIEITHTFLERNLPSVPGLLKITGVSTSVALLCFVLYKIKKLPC
Kind of data set: Inhibition of MAO-A in rat liver homogenate after 60 mins by residual activity plot. It is filed as tissue-based.

In data set [6] the target is T2, Amine oxidase [flavin-containing] A. The data set can be described thus: Inhibition of MAO-A in rat liver homogenate after 60 mins by Lineweaver-Burke plot. It is filed as tissue-based. To be noted: for Activity: rat, 1 h, TDE = time-dependent effect.
Data set [7] deals with T1, Amine oxidase [flavin-containing] B. Kind of data set: Inhibition of MAO-B in rat liver homogenate after 60 mins by residual activity plot. It is filed as tissue-based.
Data set [8] deals with Mus musculus. Kind of data set: Anxiolytic activity in albino mouse assessed as time spent on closed arm at 5 mg/kg, ip by plus-maze test. It is filed as functional. The note with it: route intraperitoneal.
Data set [9] has as its system Mus musculus. Kind of data set: Antidepressant activity in albino mouse assessed as immobility time at 5 mg/kg, ip by forced swim test. It is filed as functional. The note with it: route intraperitoneal.
Data set [10] has as its system Mus musculus. Kind of data set: Anxiolytic activity in albino mouse assessed as total number of entries into arms at 5 mg/kg, ip by plus-maze test. It is filed as functional. To be noted: route intraperitoneal.

SMILES strings stand for the structures.

As for `COc1ccc(C2=NN(c3nc4ccccc4c(=O)n3C)C(c3ccco3)C2)cc1` (centres undefined), in the data set on Mus musculus [1], the arm entries worked out at 5.57 entries. In addition, the inhibition constant Ki in data set [2] worked out at 1.48 µM; in data set [6], 6.8 µM. In addition, the Activity result in data set [2] is given as “tde”; with Mus musculus [3], 226; in the data set with Mus musculus [4], 69%; in data set [6], “tde”. Besides, the results for the half-inhibitory concentration (IC50) in data set [5] and in data set [7] were 418 µM and 2.03 µM, respectively.
With `COc1ccc(C2CC(c3ccccc3)=NN2c2nc3ccccc3c(=O)n2C)cc1` (centres undefined), in the data set on Mus musculus [1], the arm entries was 5.37 entries. In addition, the inhibitory constant (Ki) stood at 9.9 µM in data set [2] and 1.03 µM in data set [6]. For the same compound, the Activity result in data set [2] is given as “tde”; in the data set on Mus musculus [3], 162.43; with Mus musculus [4] it was 58%; in [6], “tde”. In addition, the IC50 in [5] amounted to 4.51 µM; in [7], 400 µM.
Consider `Cc1ccc(C2=NN(c3nc4ccccc4c(=O)n3C)C(c3ccco3)C2)cc1` (centres undefined), for which, in the data set on Mus musculus [1], the arm entries amounted to 9 entries. Also, the results for the inhibition constant (Ki) in data set [2] and in data set [6] were 88.6 µM and 140 µM, respectively. For the same compound, the Activity result in data set [2] is “tde”; in the data set with Mus musculus [3], 208.57; with Mus musculus [4] it was 64%; in data set [6], “tde”. Besides, the figures for the IC50 in [5] and in [7] were 410 µM and 77.1 µM, respectively.
In the case of `Cn1c(N2N=C(c3ccccc3)CC2c2ccc(Cl)cc2)nc2ccccc2c1=O` (centres undefined), in the data set with Mus musculus [1], the arm entries came to 4.12 entries. In addition, the values for the Ki in data set [2] and in data set [6] were 18.4 µM and 2.7 µM, respectively. Further, the Activity result was “tde” in data set [2], 154.75 with Mus musculus [3], 42.37% in the data set on Mus musculus [4] and “tde” in data set [6]. The values for the IC50 in [5] and in [7] were 3.7 µM and 416 µM, respectively.
For the compound `Cn1c(N2N=C(c3ccccc3)CC2c2cccc(Cl)c2)nc2ccccc2c1=O` (centres undefined), the arm entries in the data set on Mus musculus [1] is 3.75 entries. Further, the values for the Ki in data set [2] and in data set [6] were 5.8 µM and 0.9 µM, respectively. The Activity result in [2] is reported as “tde”; with Mus musculus [3] it was 218.25; in the data set with Mus musculus [4] it was 26.25%; in [6], “tde”. Besides, the results for the IC50 in data set [5] and in data set [7] were 1.02 µM and 400 µM, respectively.
For the compound `Cc1ccc(C2CC(c3ccccc3)=NN2c2nc3ccccc3c(=O)n2C)cc1` (centres undefined), in the data set on Mus musculus [1], the arm entries was found to be 3.87 entries. Also, the inhibitory constant (Ki) in data set [2] is 7.9 µM; in data set [6], 2.56 µM. Moreover, the Activity result in data set [2] is “tde”; in the data set on Mus musculus [3], 178.25; in the data set with Mus musculus [4], 43.25%; in data set [6], “tde”. Further, the IC50 in data set [5] was 4.51 µM; in [7] it was 484 µM.
In the case of `Cn1c(N2N=C(c3ccc(Cl)cc3)CC2c2ccco2)nc2ccccc2c1=O` (centres undefined), the arm entries with Mus musculus [1] is 4.86 entries. In addition, the inhibition constant Ki in [2] was found to be 9.25 µM; in [6], 28.7 µM. Further, the Activity entry in data set [2] is on record as “tde”; with Mus musculus [3], 204; with Mus musculus [4], 74%; in data set [6], “tde”. For the same compound, the half-maximal inhibitory concentration (IC50) in data set [5] amounted to 450 µM; in data set [7] it was 7.22 µM.
On to `Cn1c(N2N=C(c3ccccc3)CC2c2ccccc2)nc2ccccc2c1=O` (centres undefined), for which, in the data set on Mus musculus [1], the arm entries was 4.37 entries. Besides, the inhibition constant (Ki) turned out to be 25.2 µM in [2] and 9.9 µM in data set [6]. Also, the Activity entry is “tde” in [2], 222.27 in the data set with Mus musculus [3], 27% in the data set with Mus musculus [4] and “tde” in [6]. Moreover, the 50% inhibitory concentration (IC50) in data set [5] turned out to be 9.46 µM; in [7], 410 µM.
Regarding `Cn1c(N2N=C(c3ccccc3)CC2c2ccc(Br)cc2)nc2ccccc2c1=O` (centres undefined), in the data set on Mus musculus [1], the arm entries was determined as 3.25 entries. Moreover, the inhibitory constant (Ki) was determined as 10.6 µM in data set [2] and 1.17 µM in data set [6]. Further, the Activity result is “tde” in data set [2], 230 with Mus musculus [3], 65.12% with Mus musculus [4] and “tde” in [6]. Further, the IC50 in data set [5] was 1.68 µM; in [7], 485 µM.
On to `COc1ccc(C2=NN(c3nc4ccccc4c(=O)n3C)C(c3cccs3)C2)cc1` (centres undefined), for which, in the data set on Mus musculus [1], the arm entries worked out at 5.13 entries. The Ki in [2] worked out at 16.3 µM; in data set [6] it was 25.3 µM. Besides, the Activity result is recorded as “tde” in [2], 248.5 with Mus musculus [3], 61.13% in the data set on Mus musculus [4] and “tde” in data set [6]. The concentration for half-maximal inhibition (IC50) in data set [5] was 440 µM; in data set [7] it was 15.2 µM.
As for `O=C(NCCN1CCOCC1)c1ccc(Cl)cc1` [MOCLOBEMIDE], the results for the Activity with Mus musculus [8] and in the data set with Mus musculus [9] were 250.72% and 54.3%, respectively. In data set [2], this compound displayed a Ki of 10.2 µM. Further, the arm entries in the data set with Mus musculus [10] amounted to 6.15 entries.

A word on the Ki: it is a dissociation constant, usually derived from enzyme kinetics or from competition with a known ligand. A word on the IC50: it is the concentration needed to halve the response being measured.
